Source: article PMC10633821 (RSC Advances, 2023)

Legend:
Format in all cases: cell-based
MCF-7 cells [1] = test: Cell cycle analysis by flow cytometry; settings: MCF-7, 3b at IC50 (1.85 μM), 48 h
In short: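 MCF-7 cells were seeded, held 12 h at 37 °C, then treated for 48 h. Cells were collected and fixed in 75% ethanol at 20 °C for 18 h. They were rinsed in PBS, centrifuged, and exposed to RNase plus propidium iodide. DNA content was read by FACS Calibur flow cytometry to give cell-cycle phase distribution.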

[2] = target: human DNA topoisomerase II-β (TOPII-β) (Homo sapiens, UniProt Q02880); test: Topoisomerase II activity in MCF-7 cells; settings: ELISA kit
In short: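 Sandwich ELISA for human TOPII-β, run per the kit protocol. Standards and samples were incubated 2 h at 37 °C, then biotin-antibody 1 h at 37 °C, three washes, HRP-avidin 1 h at 37 °C and five washes. TMB substrate was added for 15–30 min at 37 °C in the dark, then stop solution. OD450 was read within 5 min, in triplicate.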

MCF-7 cells [3] = test: MTT assay, anti-proliferative activity on MCF-7 cells; settings: Homo sapiens, MCF7, 48 h, read-out: IC50, growth/viability of MCF-7 cells
[4] = MTT assay, cytotoxicity on normal breast cells MCF-10A; settings: human, MCF-10A cells (normal breast cells)
MCF-7 cells [5] = test: Annexin V-FITC/PI assay of apoptosis and necrosis; settings: MCF-7, 3b at IC50 (1.85 μM), 48 h
In short: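 MCF-7 cells were treated for 48 h, then harvested and washed twice in PBS by centrifugation (180 g, 10 min, 4 °C). Cells were resuspended in binding buffer with Annexin V-FITC for 10 min at ambient temperature, then diluted with more binding buffer. PI was added immediately before FACS Calibur flow cytometry to separate apoptotic from necrotic cells.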

Sequence of human DNA topoisomerase II-β (TOPII-β) (Q02880 whole entry): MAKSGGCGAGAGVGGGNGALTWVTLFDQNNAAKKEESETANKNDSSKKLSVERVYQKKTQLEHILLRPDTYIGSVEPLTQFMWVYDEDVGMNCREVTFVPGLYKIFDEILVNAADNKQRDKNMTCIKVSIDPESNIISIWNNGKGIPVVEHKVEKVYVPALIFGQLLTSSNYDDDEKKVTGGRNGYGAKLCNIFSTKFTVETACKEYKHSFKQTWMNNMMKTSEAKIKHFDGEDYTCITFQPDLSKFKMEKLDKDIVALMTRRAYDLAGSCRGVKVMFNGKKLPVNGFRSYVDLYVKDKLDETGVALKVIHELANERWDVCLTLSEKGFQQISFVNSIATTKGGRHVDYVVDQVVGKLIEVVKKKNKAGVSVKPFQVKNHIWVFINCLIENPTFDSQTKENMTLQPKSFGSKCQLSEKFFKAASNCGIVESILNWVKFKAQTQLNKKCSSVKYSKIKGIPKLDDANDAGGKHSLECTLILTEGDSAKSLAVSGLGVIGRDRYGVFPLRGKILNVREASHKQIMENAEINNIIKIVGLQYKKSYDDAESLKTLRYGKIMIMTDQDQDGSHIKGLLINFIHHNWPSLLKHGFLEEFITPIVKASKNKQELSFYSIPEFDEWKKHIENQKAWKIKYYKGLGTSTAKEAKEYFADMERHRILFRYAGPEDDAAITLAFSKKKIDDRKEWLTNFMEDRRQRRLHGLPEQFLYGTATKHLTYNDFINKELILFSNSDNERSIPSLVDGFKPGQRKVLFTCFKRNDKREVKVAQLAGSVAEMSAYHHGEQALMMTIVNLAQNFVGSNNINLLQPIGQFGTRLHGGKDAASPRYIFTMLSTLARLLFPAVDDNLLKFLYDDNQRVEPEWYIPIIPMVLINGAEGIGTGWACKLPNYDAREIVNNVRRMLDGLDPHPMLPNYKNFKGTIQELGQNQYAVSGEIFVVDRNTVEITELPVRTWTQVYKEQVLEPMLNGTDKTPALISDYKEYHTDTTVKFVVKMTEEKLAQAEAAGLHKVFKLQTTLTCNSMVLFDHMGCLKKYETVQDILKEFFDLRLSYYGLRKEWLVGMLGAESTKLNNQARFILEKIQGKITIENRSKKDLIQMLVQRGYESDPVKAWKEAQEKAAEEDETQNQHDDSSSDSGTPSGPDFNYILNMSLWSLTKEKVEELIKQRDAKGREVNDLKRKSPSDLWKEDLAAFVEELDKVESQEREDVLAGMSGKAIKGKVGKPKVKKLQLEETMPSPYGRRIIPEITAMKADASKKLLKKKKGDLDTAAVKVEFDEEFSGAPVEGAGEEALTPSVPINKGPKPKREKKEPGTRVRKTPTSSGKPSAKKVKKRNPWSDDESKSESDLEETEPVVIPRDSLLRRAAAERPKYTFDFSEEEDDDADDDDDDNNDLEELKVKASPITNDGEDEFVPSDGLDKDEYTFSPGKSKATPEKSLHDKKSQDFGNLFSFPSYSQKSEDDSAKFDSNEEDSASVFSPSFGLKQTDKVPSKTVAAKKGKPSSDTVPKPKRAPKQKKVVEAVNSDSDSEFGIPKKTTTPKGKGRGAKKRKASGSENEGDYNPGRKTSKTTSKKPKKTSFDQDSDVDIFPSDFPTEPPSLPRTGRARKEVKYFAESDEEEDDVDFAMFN

COc1cccc2cc(C3=Nc4ccccc4NC3)c(=O)oc12 [compound 3b, 2-(8-Methoxy-coumarin-3yl)-3,4-dihydroquinoxaline]
percentage of cells in the pre-G1 phase (MCF-7 cells [1]; untreated control 2.02%): 42.39% | percentage of cells in the G2/M phase (%DIP G2/M) (MCF-7 cells [1]; untreated control 11.65%): 6.52% | proportion of cells in the S phase (%DIP S) (MCF-7 cells [1]; untreated control 32.89%): 47.12% | percentage of cells in the G0/G1 phase (%DIP G1) (MCF-7 cells [1]; untreated control 55.46%): 46.36% | reduction of topo II enzyme in comparison to untreated control cells [2]: 6.5 fold | IC50 (MCF-7 cells [3]): 1.85 ± 0.11 µM | IC50 at 48 h [4]: 33.7 ± 2.04 µM | increase in early apoptosis vs untreated control (MCF-7 cells [5]): 51.7 fold | increase in programmed cell death vs untreated cells (MCF-7 cells [5]): 21 fold | proportion of cells in late-stage apoptosis (MCF-7 cells [5]; control 0.29%): 12.42% | proportion of cells in early apoptosis (MCF-7 cells [5]; control 0.51%): 26.39% | proportion of cells suffering necrosis (MCF-7 cells [5]; untreated 1.2%): 3.58% | total programmed cell death (MCF-7 cells [5]; untreated cells 2.02%): 42.39%

COc1cccc2cc(-c3cnc4ccccc4n3)c(=O)oc12 [compound 4b, 2-(8-Methoxycoumarin-3-yl)-quinoxaline]
IC50 (MCF-7 cells [3]): 4.08 µM

COc1ccc(Br)c2cc(-c3cnc4ccccc4n3)c(=O)oc12 [compound 5, 2-(5-bromo-8-methoxy-coumarin-3-yl)-quinoxaline]
IC50 (MCF-7 cells [3]): 55 µM

Oc1c(N=Nc2ccccc2)cc(Br)cc1C1=CNc2ccccc2N1 [compound 7, 2-(5-bromo-3-phenylazo-2-hydroxyphenyl)-1,4-dihydro quinoxaline]
IC50 (MCF-7 cells [3]): 8.6 µM
